Values after ≈ are worked out from the molar mass of the structure shown.
Tests used:
[1] = tested on: Mycobacterium tuberculosis; assay: Antitubercular activity against linezolid-resistant Mycobacterium tuberculosis incubated for 7 days by microplate alamar blue assay; assay type: functional; conditions: 168 h, time 7 day
How it was run: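 MIC determined by microplate alamar blue assay (MABA) following a published protocol.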

[2] = Ratio of MIC for antitubercular activity against linezolid-resistant Mycobacterium tuberculosis to MIC for antitubercular activity against Mycobacterium tuberculosis H37Rv; assay type: functional

SMILES	MIC [1] [µg/mL]	Ratio [2]
CC(=O)NC[C@@H]1OC(=O)N2c3cc(F)c(N4CCSCC4)cc3OC[C@@H]12 [listing 1 of 2 here]	0.24 (≈ 0.629 µM)	
CO[C@H]1/C=C/O[C@@]2(C)Oc3c(C)c(O)c4c(O)c(c(/C=N/N5CCN(C)CC5)c(O)c4c3C2=O)NC(=O)/C(C)=C\C=C\[C@H](C)[C@H](O)[C@@H](C)[C@@H](O)[C@@H](C)[C@H](OC(C)=O)[C@@H]1C [RIFAMPIN]	0.03 (≈ 0.0365 µM)	
NNC(=O)c1ccncc1 [ISONIAZID]	0.04 (≈ 0.292 µM)	
CC(=O)NC[C@H]1CN(c2ccc(N3CCOCC3)c(F)c2)C(=O)O1 [LINEZOLID]	3.92 (≈ 11.6 µM)	
CC(=O)NC[C@@H]1OC(=O)N2c3cc(F)c(N4CC[S+]([O-])CC4)cc3OC[C@@H]12	6.68 (≈ 16.8 µM)	4
CC(=O)NC[C@H]1CN(c2ccc(N3CCSCC3)c(F)c2)C(=O)O1 [SUTEZOLID]	0.96 (≈ 2.72 µM)	4
CC(=O)NC[C@@H]1OC(=O)N2c3cc(F)c(N4CCSCC4)cc3OC[C@@H]12 [listing 2 of 2 here]		4

Reference: ChEMBL document CHEMBL4725282, “Discovery of a Conformationally Constrained Oxazolidinone with Improved Safety and Efficacy Profiles for the Treatment of Multidrug-Resistant Tuberculosis” (J Med Chem, 2020)
